We go through 12 molecules from ChEMBL document CHEMBL1275477, “Discovery and characterization of QPT-1, the progenitor of a new class of bacterial topoisomerase inhibitors” (Antimicrob Agents Chemother, 2008).

Type in all cases: functional
For test [1], the system named is Staphylococcus aureus. Description: Antimicrobial activity against Staphylococcus aureus 286607-R1 by broth microdilution method. A digest of the protocol:
(§1)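 Broth microdilution MIC following National Committee for Clinical Laboratory Standards methods. Plasmid-borne GyrB in transformed S. aureus strains was overexpressed by adding 100 ng/ml doxycycline.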

The test system of test [2] is Staphylococcus aureus. The experiment in a line: Antibacterial activity against Staphylococcus aureus RN4220 by broth microdilution method. A digest of the protocol: as §1
The test system of test [3] is Staphylococcus aureus. The experiment in a line: Antimicrobial activity against Staphylococcus aureus 286607-R1 harboring wild type gyrB by broth microdilution method. The method, boiled down: as §1
Test [4] concerns Staphylococcus aureus. Description: Antimicrobial activity against Staphylococcus aureus RN4220 expressing gyrB D437N mutant gene by broth microdilution method. A digest of the protocol:
as §1

Values after ≈ are worked out from the molar mass of the structure shown.

`CN[C@@H]1[C@H](O[C@H]2[C@H](O[C@H]3[C@H](O)[C@@H](O)[C@H](N=C(N)N)[C@@H](O)[C@@H]3N=C(N)N)O[C@@H](C)[C@]2(O)C=O)O[C@@H](CO)[C@H](O)[C@H]1O` [STREPTOMYCIN]: the minimum inhibitory concentration (MIC) against Staphylococcus aureus [1], against Staphylococcus aureus [2], against Staphylococcus aureus [3] and in the test with Staphylococcus aureus [4] was 4 µg/mL (≈ 6.88 µM) throughout.
As to `CC1(C)S[C@@H]2[C@H](NC(=O)[C@H](N)c3ccccc3)C(=O)N2[C@H]1C(=O)O` [AMPICILLIN], the MIC against Staphylococcus aureus [1] turned out to be 4 µg/mL (≈ 11.4 µM); against Staphylococcus aureus [2], 2 µg/mL (≈ 5.72 µM); against Staphylococcus aureus [3] it was 2 µg/mL (≈ 5.72 µM); in the test on Staphylococcus aureus [4], 2 µg/mL (≈ 5.72 µM).
As for `CC(=O)NC[C@H]1CN(c2ccc(N3CCOCC3)c(F)c2)C(=O)O1` [LINEZOLID], the minimum inhibitory concentration (MIC) against Staphylococcus aureus [1], against Staphylococcus aureus [2], in the test with Staphylococcus aureus [3] and in the test on Staphylococcus aureus [4] was 1 µg/mL (≈ 2.96 µM) each time.
Consider `CCn1cc(C(=O)O)c(=O)c2ccc(C)nc21` [NALIDIXIC ACID], for which the minimal inhibitory concentration (MIC) was found to be 64 µg/mL (≈ 276 µM) in the test with Staphylococcus aureus [1], 32 µg/mL (≈ 138 µM) against Staphylococcus aureus [2], 32 µg/mL (≈ 138 µM) in the test on Staphylococcus aureus [3] and 32 µg/mL (≈ 138 µM) in the test on Staphylococcus aureus [4].
Regarding `CO[C@H]1/C=C/O[C@@]2(C)Oc3c(C)c(O)c4c(O)c(c(/C=N/N5CCN(C)CC5)c(O)c4c3C2=O)NC(=O)/C(C)=C\C=C\[C@H](C)[C@H](O)[C@@H](C)[C@@H](O)[C@@H](C)[C@H](OC(C)=O)[C@@H]1C` [RIFAMPIN], the minimum inhibitory concentration (MIC) against Staphylococcus aureus [1] and against Staphylococcus aureus [2] was less than 0.625 µg/mL each time.
As for `CCn1cc(C(=O)O)c(=O)c2cc(F)c(N3CCNCC3)cc21` [NORFLOXACIN], the minimum inhibitory concentration (MIC) against Staphylococcus aureus [1] was found to be 2 µg/mL (≈ 6.26 µM); against Staphylococcus aureus [2] it was 0.5 µg/mL (≈ 1.57 µM); against Staphylococcus aureus [3] it was 0.5 µg/mL (≈ 1.57 µM); with Staphylococcus aureus [4], 0.5 µg/mL (≈ 1.57 µM).
As for `O=C(N[C@H](CO)[C@H](O)c1ccc([N+](=O)[O-])cc1)C(Cl)Cl` [CHLORAMPHENICOL], the MIC with Staphylococcus aureus [1], in the test with Staphylococcus aureus [2], against Staphylococcus aureus [3] and in the test on Staphylococcus aureus [4] was 8 µg/mL (≈ 24.8 µM) in each case.
Take `NC[C@H]1O[C@H](O[C@H]2[C@H](O)[C@@H](O[C@H]3O[C@H](CO)[C@@H](O)[C@H](N)[C@H]3O)[C@H](N)C[C@@H]2N)[C@H](O)[C@@H](O)[C@@H]1O` [KANAMYCIN]: the MIC against Staphylococcus aureus [1] came to 4 µg/mL (≈ 8.26 µM); in the test on Staphylococcus aureus [2], 2 µg/mL (≈ 4.13 µM); against Staphylococcus aureus [3], 2 µg/mL (≈ 4.13 µM); against Staphylococcus aureus [4] it was 2 µg/mL (≈ 4.13 µM).
Consider `CN(C)[C@@H]1C(O)=C(C(N)=O)C(=O)[C@@]2(O)C(O)=C3C(=O)c4c(O)cccc4[C@@](C)(O)[C@H]3C[C@@H]12` [TETRACYCLINE], for which the MIC with Staphylococcus aureus [1], against Staphylococcus aureus [2], in the test with Staphylococcus aureus [3] and against Staphylococcus aureus [4] was 0.125 µg/mL (≈ 0.281 µM) in each case.
Regarding `NC[C@@H]1O[C@H](O[C@H]2[C@@H](O)[C@H](O[C@@H]3[C@@H](O)[C@H](N)C[C@H](N)[C@H]3O[C@H]3O[C@H](CN)[C@@H](O)[C@H](O)[C@H]3N)O[C@@H]2CO)[C@H](N)[C@@H](O)[C@@H]1O` [FRAMYCETIN], the MIC was 4 µg/mL (≈ 6.51 µM) in the test on Staphylococcus aureus [1], 2 µg/mL (≈ 3.25 µM) in the test with Staphylococcus aureus [2], 2 µg/mL (≈ 3.25 µM) against Staphylococcus aureus [3] and 2 µg/mL (≈ 3.25 µM) with Staphylococcus aureus [4].
With `CC[C@H]1OC(=O)[C@H](C)[C@@H](O[C@H]2C[C@@](C)(OC)[C@@H](O)[C@H](C)O2)[C@H](C)[C@@H](O[C@@H]2O[C@H](C)C[C@H](N(C)C)[C@H]2O)[C@](C)(O)C[C@@H](C)C(=O)[C@H](C)[C@@H](O)[C@]1(C)O` [ERYTHROMYCIN], the MIC against Staphylococcus aureus [1], with Staphylococcus aureus [2], in the test with Staphylococcus aureus [3] and with Staphylococcus aureus [4] was 0.5 µg/mL (≈ 0.681 µM) each time.
Consider `CN[C@@H]1[C@H](O)[C@H](NC)[C@H]2O[C@@]3(O)C(=O)C[C@@H](C)O[C@H]3O[C@@H]2[C@H]1O` [SPECTINOMYCIN], for which the MIC against Staphylococcus aureus [1], in the test with Staphylococcus aureus [2], against Staphylococcus aureus [3] and with Staphylococcus aureus [4] was 64 µg/mL (≈ 193 µM) throughout.
